Active and inactive are the calls of the source. The calls are words filed in the database; no cut-off is given here.
What was measured:
[1] = molecular target: Gamma-secretase; test: Inhibition of gamma secretase in human SH-SY5Y cells by HTRF assay; assay type: cell-based
[2] = tested on: Mus musculus; test: Reduction in amyloid beta40 production in human betaAAP overexpressing YAC mouse forebrain at 3 mg/kg, po after 4 hrs relative to control; assay type: functional; design: scale not given: the % may be the effect or the level left
Procedure, shortened: (§1)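 APP-YAC transgenic mice overexpressing human βAPP; oral dosing as suspension in 0.5% methocel, 3 mg/kg (also 0.3 and 1 mg/kg for dose–response). Soluble Aβ(40) in forebrain measured 4 h post-dose; reduction expressed relative to vehicle-treated animals; ED50 from dose–response.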

[3] = tested on: Mus musculus; test: Reduction in amyloid beta40 production in po dosed human betaAAP overexpressing YAC mouse forebrain after 4 hrs; assay type: functional; conditions: Brain; procedure, shortened: as §1
[4] = Inhibition of gamma secretase assessed as amyloid beta42 production
[5] = Half life in rat; assay type: ADME, organism-based; conditions: in vivo
[6] = Inhibition of gamma secretase assessed as amyloid beta40 production
[7] = Half life in dog; assay type: ADME, organism-based, Canis lupus familiaris; conditions: in vivo
[8] = Bioavailability in rhesus monkey; assay type: ADME, organism-based, Macaca mulatta; conditions: in vivo
[9] = Half life in rhesus monkey; assay type: ADME, organism-based, Macaca mulatta; conditions: in vivo
[10] = Bioavailability in rat; assay type: ADME, organism-based; conditions: in vivo
[11] = Bioavailability in dog; assay type: ADME, organism-based, Canis lupus familiaris; conditions: in vivo

Structure (SMILES) | IC50 [1] [nM] | also measured
O=S1(=O)N[C@@]2(CN1CC(F)(F)F)[C@@H]1CC[C@H]2Cc2ccc(-c3cn(-c4ccc(F)c(F)c4)cn3)cc2C1 | 0.12 | –
O=S1(=O)N[C@@]2(CN1CC(F)(F)F)[C@@H]1CC[C@H]2Cc2ccc(-c3cn(-c4ccccc4F)cn3)cc2C1 | 0.17 | –
O=S1(=O)N[C@@]2(CN1CC(F)(F)F)[C@@H]1CC[C@H]2Cc2ccc(-c3cn(-c4cccc(F)c4)cn3)cc2C1 | 0.82 | –
Cn1nc(-c2ccc(F)cc2)cc1-c1ccc2c(c1)CC1CCC(C2)C12CN(CC(F)(F)F)S(=O)(=O)N2 (racemic) | 1.65 | –
O=S1(=O)N[C@@]2(CN1CC(F)(F)F)[C@@H]1CC[C@H]2Cc2ccc(-c3cn(-c4ccc(F)cc4F)cn3)cc2C1 | 0.06 | –
O=S1(=O)N[C@@]2(CN1CC(F)(F)F)[C@@H]1CC[C@H]2Cc2ccc(-c3cn(-c4ccc(Cl)c(Cl)c4)cn3)cc2C1 | 0.42 | –
Cn1nc(-c2ccc3c(c2)C[C@H]2CC[C@@H](C3)[C@]23CN(CC(F)(F)F)S(=O)(=O)N3)cc1-c1ccc(Cl)cc1 | 0.07 | –
O=S1(=O)N[C@@]2(CN1CC(F)(F)F)[C@@H]1CC[C@H]2Cc2ccc(-c3cn(-c4ccc(F)cc4)cn3)cc2C1 | 0.03 | Activity [2]: 66%
O=S1(=O)N[C@@]2(CN1CC(F)(F)F)[C@@H]1CC[C@H]2Cc2ccc(-c3cn(-c4ccc(Cl)cc4)cn3)cc2C1 | 0.08 | –
Cn1nc(-c2ccc3c(c2)CC2CCC(C3)C23CN(CC(F)(F)F)S(=O)(=O)N3)cc1-c1ccccc1F (racemic) | 0.21 | –
O=S1(=O)N[C@@]2(CN1CC(F)(F)F)[C@@H]1CC[C@H]2Cc2ccc(-c3ncn(-c4ccc(F)cc4)n3)cc2C1 | 0.15 | –
O=S1(=O)N[C@@]2(CN1CC(F)(F)F)[C@@H]1CC[C@H]2Cc2ccc(/C=C/CN3CCC(C(F)(F)F)CC3)cc2C1 | 0.24 | ED50 [3]: 17 mg/kg
O=S1(=O)N[C@@]2(CN1CC(F)(F)F)[C@@H]1CC[C@H]2Cc2ccc(-c3ncc(-c4ccc(F)cc4)s3)cc2C1 | 0.42 | –
Cn1nc(-c2ccc3c(c2)C[C@H]2CC[C@@H](C3)[C@]23CN(CC(F)(F)F)S(=O)(=O)N3)cc1-c1cccc(F)c1 (racemic) | 0.46 | –
O=S1(=O)N[C@@]2(CN1CC(F)(F)F)[C@@H]1CC[C@H]2Cc2ccc(-c3ncc(N4CCC(C(F)(F)F)CC4)s3)cc2C1 | 0.34 | –
Cn1nc(-c2ccc3c(c2)C[C@H]2CC[C@@H](C3)[C@]23CN(CC(F)(F)F)S(=O)(=O)N3)cc1-c1ccc(F)c(F)c1 | 0.06 | –
Cn1nc(-c2ccc3c(c2)C[C@H]2CC[C@@H](C3)[C@]23CN(CC(F)(F)F)S(=O)(=O)N3)cc1-c1ccc(F)cc1 | 0.06 | Activity [4]: Active; half-life [5]: 2 h; Activity [6]: Active; half-life [7]: > 10 h; bioavailability [8]: 45%; half-life [9]: 16 h; bioavailability [10]: 35%; Activity [2]: 84%; bioavailability [11]: 42%; ED50 [3]: 1 mg/kg
Cn1nc(-c2ccc3c(c2)C[C@H]2CC[C@@H](C3)[C@]23CN(CC(F)(F)F)S(=O)(=O)N3)cc1-c1ccc(F)cc1F | 0.06 | –
Cn1nc(-c2ccc3c(c2)C[C@H]2CC[C@@H](C3)[C@]23CN(CC(F)(F)F)S(=O)(=O)N3)cc1-c1ccc(Cl)c(Cl)c1 | 0.41 | –

Reference: ChEMBL document CHEMBL1136928, “Novel orally bioavailable gamma-secretase inhibitors with excellent in vivo activity” (J Med Chem, 2009)
